Measurements from article PMC4277207 (ChemMedChem, 2014).
“Also recorded” adds a separate entry of the source. Like-named read-outs stand apart in the source and are kept apart here.

Key:
[1] = system: D1-like receptor (D1 and D5); assay: [3H]SCH 23390 binding assay, rat striatal membranes; conditions: ratio of Ki values, rat brain preparation
[2] = system: D2-like receptor (D2, D3, and D4); assay: [3H]spiperone binding assay, rat striatal; conditions: ratio of Ki values, rat brain preparation
How it was run: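 The D2-like assay used [3H]spiperone at 0.2 nM on caudate-putamen membranes at 1.5 mg o.w.w./mL, in agonist-optimised Tris-HCl/KCl/MgCl2/CaCl2 buffer at pH 7.4. Nonspecific binding was set with 1 μM (+)-butaclamol, and KD was 0.4 nM. For two-site curves, the high-affinity Ki is reported. […] Values are means of 3–6 determinations.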

human D3 receptor = human D3 receptor (Homo sapiens, UniProt P35462); assay type: cell-based; conditions: hD3-transfected CHOp cells, mitogenesis; for IC50: read-out: Agonist activity: IC50, mean ± SEM of 3–6 determinations
[3] = assay type: in vitro ADME

Sequence of human D3 receptor (P35462 whole entry): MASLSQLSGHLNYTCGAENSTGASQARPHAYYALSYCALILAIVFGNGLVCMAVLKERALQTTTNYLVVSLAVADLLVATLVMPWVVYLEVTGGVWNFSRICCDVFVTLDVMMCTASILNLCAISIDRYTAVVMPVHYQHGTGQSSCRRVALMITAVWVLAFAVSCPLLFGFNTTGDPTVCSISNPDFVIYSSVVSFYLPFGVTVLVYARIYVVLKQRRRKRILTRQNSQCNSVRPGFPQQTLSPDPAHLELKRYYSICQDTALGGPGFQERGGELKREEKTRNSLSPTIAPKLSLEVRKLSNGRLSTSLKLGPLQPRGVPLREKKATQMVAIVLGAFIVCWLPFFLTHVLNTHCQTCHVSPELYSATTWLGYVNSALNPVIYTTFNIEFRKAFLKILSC

Row | Compound | Selectivity D1-like/D3 [1] | Selectivity D2-like/D3 [2] | % of Stimulation compared to Quinpirole as the standard agonist (human D3 receptor) [%] | functional activity at the human D3 receptor (agonist character) (human D3 receptor) | IC50 (human D3 receptor) [nM] | t1/2 in human liver microsomes [3] [h] | Percentage remaining of compounds in human liver microsomes ([3]; 0 h) [%] | Percentage remaining of compounds in human liver microsomes ([3]; 5 min) [%] | Percentage remaining of compounds in human liver microsomes ([3]; 10 min) [%] | Percentage remaining of compounds in human liver microsomes ([3]; 0.25 h) [%] | Percentage remaining of compounds in human liver microsomes ([3]; 0.5 h) [%] | Percentage remaining of compounds in human liver microsomes ([3]; 1 h) [%]
1 | CCCN(CC[C@]1(O)C[C@@H](NC(=O)c2cccc(OC)c2)C1)[C@H]1CCc2nc(N)sc2C1 (relative stereo) [Compound 21, N-(cis-3-(2-(((S)-2-Amino-4,5,6,7-tetrahydrobenzo[d]thiazol-6-yl)(propyl)amino)-ethyl)-3-hydroxycyclobutyl)-3-methoxybenzamide] | 84,474 | 12,836 | 100 | full D3 agonists | 18 ± 2.7 | >1 | 100 | 99.7 | 98.5 | 92.5 | 83.0 | 74.1
2 | CCCN(CC[C@]1(O)C[C@@H](NC(=O)c2cccc(-c3noc(C)n3)c2)C1)[C@H]1CCc2nc(N)sc2C1 (relative stereo) [Compound 23, N-(cis-3-(2-(((S)-2-amino-4,5,6,7-tetrahydrobenzo[d]thiazol-6-yl)(propyl)amino)-ethyl)-3-hydroxycyclobutyl)-3-(5-methyl-1,2,4-oxadiazol-3-yl)benzamide] | 28,300 | 29,800 | 100 | full D3 agonists; also recorded: full agonist | 19 ± 1.5 | >1 | 100 | 96.6 | 99.2 | 99.0 | 90.0 | 65.5
3 | CCCN(CC[C@]1(O)C[C@@H](NS(=O)(=O)c2ccc(F)cc2)C1)[C@H]1CCc2nc(N)sc2C1 (relative stereo) [Compound 33, N-(cis-3-(2-(((S)-2-Amino-4,5,6,7-tetrahydrobenzo[d]thiazol-6-yl)(propyl)amino)-ethyl)-3-hydroxycyclobutyl)-4-fluorobenzenesulfonamide] | 53,684 | 414 | 100 | full D3 agonists | 17 ± 4.4 |  |  |  |  |  |  | 
4 | CCCN(CCC1(O)CC(NC(=O)c2ccccc2F)C1)[C@H]1CCc2nc(N)sc2C1 (stereo in doubt) [Compound 15, N-(cis-3-(2-(((S)-2-amino-4,5,6,7-tetrahydrobenzo[d]thiazol-6-yl)(propyl)amino)-ethyl)-3-hydroxycyclobutyl)-2-fluorobenzamide] | 116,521 | 36,956 | 100 | full D3 agonists | 2 ± 0.49 |  |  |  |  |  |  | 
5 | CCCN(CCC1(O)CC(NC(=O)c2ccc(F)c(Cl)c2)C1)[C@H]1CCc2nc(N)sc2C1 (stereo in doubt) [Compound 18, N-(cis-3-(2-(((S)-2-amino-4,5,6,7-tetrahydrobenzo[d]thiazol-6-yl)(propyl)amino)-ethyl)-3-hydroxycyclobutyl)-3-chloro-4-fluorobenzamide] | 65,581 | 16,272 | 100 | full D3 agonists | 2 ± 0.34 |  |  |  |  |  |  | 
6 | CCCN(CCC1(O)CC(NC(=O)c2ccc(OC)cc2)C1)[C@H]1CCc2nc(N)sc2C1 (stereo in doubt) [Compound 20, N-(cis-3-(2-(((S)-2-Amino-4,5,6,7-tetrahydrobenzo[d]thiazol-6-yl)(propyl)amino)-ethyl)-3-hydroxycyclobutyl)-4-methoxybenzamide] | 61,143 | 3,779 |  |  |  | >1 | 100 | 97.7 | 94.1 | 94.0 | 85.5 | 76.7
7 | CCCN(CCC1(O)CC(NS(=O)(=O)c2ccccc2F)C1)[C@H]1CCc2nc(N)sc2C1 (stereo in doubt) [Compound 31, N-(cis-3-(2-(((S)-2-Amino-4,5,6,7-tetrahydrobenzo[d]thiazol-6-yl)(propyl)amino)-ethyl)-3-hydroxycyclobutyl)-2-fluorobenzenesulfonamide] | 109,000 | 614 |  |  |  |  |  |  |  |  |  | 
8 | CCCN(CCC1(O)CC(NS(=O)(=O)c2cccc(F)c2)C1)[C@H]1CCc2nc(N)sc2C1 (stereo in doubt) [Compound 32, N-(cis-3-(2-(((S)-2-Amino-4,5,6,7-tetrahydrobenzo[d]thiazol-6-yl)(propyl)amino)-ethyl)-3-hydroxycyclobutyl)-3-fluorobenzenesulfonamide] | 97,500 | 91 |  |  |  |  |  |  |  |  |  | 
9 | CCCN(CCC1(O)CC(NS(=O)(=O)c2ccc(F)c(Cl)c2)C1)[C@H]1CCc2nc(N)sc2C1 (stereo in doubt) [Compound 34, N-(cis-3-(2-(((S)-2-Amino-4,5,6,7-tetrahydrobenzo[d]thiazol-6-yl)(propyl)amino)-ethyl)-3-hydroxycyclobutyl)-3-chloro-4-fluorobenzenesulfonamide] | 18,217 | 1,052 | 100 | full D3 agonists | 26 ± 4.1 |  |  |  |  |  |  | 
10 | CCCN(CCC1(O)CC(NS(=O)(=O)c2ccc(F)c(F)c2)C1)[C@H]1CCc2nc(N)sc2C1 (stereo in doubt) [Compound 35, N-(cis-3-(2-(((S)-2-Amino-4,5,6,7-tetrahydrobenzo[d]thiazol-6-yl)(propyl)amino)-ethyl)-3-hydroxycyclobutyl)-3,4-difluorobenzenesulfonamide] | 24,516 | 19 |  |  |  |  |  |  |  |  |  | 
